The values that follow come from ChEMBL document CHEMBL1137181, “Synthesis and DP-IV inhibition of cyano-pyrazoline derivatives as potent anti-diabetic agents” (Bioorg Med Chem Lett, 2004).

For test [1], the target named is Dipeptidyl peptidase 4 (Rattus norvegicus, UniProt P14740). Kind of test: Inhibitory concentration against rat dipeptidyl peptidase IV. In a few lines:
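Rat plasma (20 µL) as enzyme source, incubated 1 h at room temperature, pH 7.8, with Ala-Pro-AFC (40 µM) ± inhibitor dissolved in DMSO (5% final in assay). Released AFC read by fluorescence (ex 360 nm, em 485 nm). IC50 obtained by curve analysis.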

In test [2] the target is Dipeptidyl peptidase 4 (Sus scrofa, UniProt P22411). Description: Inhibitory concentration against dipeptidyl peptidase IV of porcine kidney. In kind it is functional, tissue-based. In a few lines:
(§1)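 DP-IV activity from Caco-2 cells or porcine kidney, measured as AFC fluorescence (ex 360 nm, em 485 nm) liberated from Ala-Pro-AFC with or without inhibitor. Compounds in DMSO, 5% in assay mixture. IC50 obtained by curve analysis.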

Test [3] deals with Dipeptidyl peptidase 4 (Homo sapiens, UniProt P27487). Description: Inhibitory concentration against dipeptidyl peptidase IV in Caco-2 cell assay. In kind it is functional, cell-based. Summed up:
as §1

The target of test [4] is Dipeptidyl peptidase 4 (Mus musculus) (UniProt P28843). Description: Effective dose for inhibition of dipeptidyl peptidase IV in mice after 1 hr subcutaneous administration. In kind it is functional, organism-based.
Dipeptidyl peptidase 4 (Mus musculus), sequence (P28843 whole entry, looked up): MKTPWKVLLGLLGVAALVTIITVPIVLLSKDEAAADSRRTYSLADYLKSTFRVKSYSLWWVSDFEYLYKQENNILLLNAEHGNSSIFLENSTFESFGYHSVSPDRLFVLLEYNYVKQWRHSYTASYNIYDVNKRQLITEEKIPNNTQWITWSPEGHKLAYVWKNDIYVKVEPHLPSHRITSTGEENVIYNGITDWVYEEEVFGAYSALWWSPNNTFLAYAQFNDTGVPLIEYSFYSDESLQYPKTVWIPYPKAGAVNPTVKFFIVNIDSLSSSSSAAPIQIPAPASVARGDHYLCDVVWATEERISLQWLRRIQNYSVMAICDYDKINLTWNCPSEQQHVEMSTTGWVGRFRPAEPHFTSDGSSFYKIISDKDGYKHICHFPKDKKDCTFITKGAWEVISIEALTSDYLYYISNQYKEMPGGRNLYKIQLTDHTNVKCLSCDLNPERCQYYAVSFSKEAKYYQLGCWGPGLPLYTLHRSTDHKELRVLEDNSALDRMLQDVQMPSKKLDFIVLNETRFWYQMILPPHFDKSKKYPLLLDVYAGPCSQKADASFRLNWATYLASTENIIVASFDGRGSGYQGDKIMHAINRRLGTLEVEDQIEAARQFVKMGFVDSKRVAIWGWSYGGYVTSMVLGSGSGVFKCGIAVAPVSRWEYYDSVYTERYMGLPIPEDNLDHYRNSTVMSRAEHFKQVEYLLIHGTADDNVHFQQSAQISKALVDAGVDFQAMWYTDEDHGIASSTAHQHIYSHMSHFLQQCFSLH

Dipeptidyl peptidase 4 (Rattus norvegicus, UniProt P14740), sequence (P14740 whole entry): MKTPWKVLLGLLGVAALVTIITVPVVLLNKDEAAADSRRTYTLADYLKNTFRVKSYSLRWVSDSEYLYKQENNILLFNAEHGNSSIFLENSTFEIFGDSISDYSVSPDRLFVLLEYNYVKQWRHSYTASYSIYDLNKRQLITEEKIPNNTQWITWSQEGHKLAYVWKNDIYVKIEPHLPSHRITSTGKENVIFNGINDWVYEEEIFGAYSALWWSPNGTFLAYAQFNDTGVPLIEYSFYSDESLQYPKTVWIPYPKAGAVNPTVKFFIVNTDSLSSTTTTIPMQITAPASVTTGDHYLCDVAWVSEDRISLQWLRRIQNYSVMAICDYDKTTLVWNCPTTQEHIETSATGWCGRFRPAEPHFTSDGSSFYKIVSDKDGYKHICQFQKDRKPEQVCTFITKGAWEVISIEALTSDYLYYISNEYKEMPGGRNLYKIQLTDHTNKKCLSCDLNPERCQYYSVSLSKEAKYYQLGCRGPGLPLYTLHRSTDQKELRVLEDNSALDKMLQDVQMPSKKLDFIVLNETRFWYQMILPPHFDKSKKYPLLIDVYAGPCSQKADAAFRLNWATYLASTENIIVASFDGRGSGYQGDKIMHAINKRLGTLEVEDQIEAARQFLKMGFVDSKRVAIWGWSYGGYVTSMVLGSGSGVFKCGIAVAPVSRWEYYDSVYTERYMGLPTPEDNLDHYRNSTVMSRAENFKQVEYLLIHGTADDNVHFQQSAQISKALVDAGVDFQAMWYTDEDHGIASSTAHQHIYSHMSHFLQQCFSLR
Dipeptidyl peptidase 4 (Sus scrofa, UniProt P22411), sequence (P22411 whole entry): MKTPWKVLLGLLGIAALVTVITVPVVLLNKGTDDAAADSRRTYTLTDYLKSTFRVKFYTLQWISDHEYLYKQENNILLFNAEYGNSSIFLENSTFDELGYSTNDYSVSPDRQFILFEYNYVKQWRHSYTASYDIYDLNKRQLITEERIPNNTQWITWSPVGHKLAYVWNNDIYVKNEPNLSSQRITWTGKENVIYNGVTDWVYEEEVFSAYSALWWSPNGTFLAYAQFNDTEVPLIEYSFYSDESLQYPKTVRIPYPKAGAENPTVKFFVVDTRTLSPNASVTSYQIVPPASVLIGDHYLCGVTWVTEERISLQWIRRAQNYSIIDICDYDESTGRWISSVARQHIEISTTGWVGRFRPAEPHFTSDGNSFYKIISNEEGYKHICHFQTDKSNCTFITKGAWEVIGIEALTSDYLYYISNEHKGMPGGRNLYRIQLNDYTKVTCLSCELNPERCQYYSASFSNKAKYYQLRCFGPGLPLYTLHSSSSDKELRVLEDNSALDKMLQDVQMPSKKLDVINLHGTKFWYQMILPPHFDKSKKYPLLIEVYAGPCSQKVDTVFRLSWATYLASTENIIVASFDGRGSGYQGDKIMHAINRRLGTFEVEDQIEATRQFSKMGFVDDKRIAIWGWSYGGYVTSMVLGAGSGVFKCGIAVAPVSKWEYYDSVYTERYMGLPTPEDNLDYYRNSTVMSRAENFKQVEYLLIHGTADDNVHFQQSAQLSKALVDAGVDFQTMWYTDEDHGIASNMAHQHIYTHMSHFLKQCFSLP
Dipeptidyl peptidase 4 (Homo sapiens, UniProt P27487), sequence (P27487 whole entry): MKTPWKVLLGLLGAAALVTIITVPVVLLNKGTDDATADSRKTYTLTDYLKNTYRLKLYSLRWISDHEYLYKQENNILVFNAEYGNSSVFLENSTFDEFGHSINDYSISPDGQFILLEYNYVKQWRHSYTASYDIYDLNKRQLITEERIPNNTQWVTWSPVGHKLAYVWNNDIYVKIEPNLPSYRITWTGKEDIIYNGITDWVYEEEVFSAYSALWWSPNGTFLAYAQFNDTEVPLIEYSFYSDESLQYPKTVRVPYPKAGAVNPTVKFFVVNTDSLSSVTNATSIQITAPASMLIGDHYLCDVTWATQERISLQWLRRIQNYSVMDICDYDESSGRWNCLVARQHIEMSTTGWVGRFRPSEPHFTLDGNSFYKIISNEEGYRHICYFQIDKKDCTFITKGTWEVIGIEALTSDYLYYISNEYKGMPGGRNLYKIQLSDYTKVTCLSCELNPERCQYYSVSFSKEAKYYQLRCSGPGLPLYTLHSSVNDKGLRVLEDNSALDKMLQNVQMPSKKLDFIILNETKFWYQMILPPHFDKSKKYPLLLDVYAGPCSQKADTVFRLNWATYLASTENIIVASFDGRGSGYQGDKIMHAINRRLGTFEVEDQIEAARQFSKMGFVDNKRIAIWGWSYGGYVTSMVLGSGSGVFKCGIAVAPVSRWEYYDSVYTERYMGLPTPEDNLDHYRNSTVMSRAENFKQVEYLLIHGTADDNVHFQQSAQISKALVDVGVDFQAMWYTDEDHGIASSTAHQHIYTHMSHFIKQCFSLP

For `N#CC1CC=NN1C(=O)CNC1CC2CCC1C2` (stereo not drawn), the IC50 (commonly the concentration needed to halve the response being measured) in test [1] came out at 2100 nM.
On the same count and under the same terms, the result for `C[C@@H](N)C(=O)N1N=CCC1C#N` (stereo partly drawn) reads 1200 nM.
With `N#Cc1ccc(NCCNCC(=O)N2N=CC[C@@H]2C#N)nc1`, the results for the IC50 in test [2] and in test [1] were 6820 nM and 5200 nM, respectively.
In turn, `CC(C)[C@@H](N)C(=O)N1N=CCC1C#N` (stereo partly drawn) displayed a half-maximal inhibitory concentration (IC50) in test [1] of 1900 nM.
In turn, `N#CC1CC=NN1C(=O)CNC1C2CC3CC(C2)CC1C3` (stereo not drawn) displayed an IC50 in test [1] of 3200 nM.
With `N#CC1CC=NN1C(=O)CNC1CCCCC1` (stereo in doubt; 5c), the IC50 in test [1] was determined as 2800 nM.
On the same count and under the same terms, the result for `N#Cc1ccc(NCCNCC(=O)N2NCC[C@H]2C#N)nc1` reads 60 nM; that for `N#CC1CC=NN1C(=O)CNC1CCCCCCC1` (stereo not drawn), 2600 nM.
As to `CCC(C)[C@@H](N)C(=O)N1N=CCC1C#N` (stereo partly drawn), the IC50 in test [3] came to 130 nM; in test [2] it was 80 nM; in test [1] it was 220 nM. Besides, the 50% effect level in test [4] (ED50) was put at a dose of 16.1 mg/kg.
With `N#CC1CC=NN1C(=O)CNC1CCCC1` (stereo not drawn), in test [1], the IC50 came out at 1300 nM.
`CC(C)C[C@H](N)C(=O)N1N=CCC1C#N` (stereo partly drawn) gave an IC50 in test [1] of 4300 nM.
Compound `N#CC1CC=NN1C(=O)CNC1CCCCC1` (stereo in doubt; 1g) displayed an IC50 in test [1] of 2300 nM.
`N#CC1CC=NN1C(=O)[C@H](CCCCN)NC(=O)OCc1ccccc1` (stereo partly drawn) gave an IC50 in test [1] of 660 nM.
The compound `N#CC1CC=NN1C(=O)CNC12CC3CC(CC(O)(C3)C1)C2` (stereo not drawn) displayed an IC50 in test [1] of 6400 nM.
On the same count and under the same terms, the result for `N#CC1CC=NN1C(=O)CNC12CC3CC(CC(C3)C1)C2` (stereo not drawn) reads 1500 nM; that for `N#CC1CC=NN1C(=O)CNCCNc1ccc([N+](=O)[O-])cn1` (stereo not drawn), 1200 nM; that for `N#CC1CC=NN1C(=O)CNC1CCC(NC(=O)c2ccccc2)CC1` (stereo not drawn), 4400 nM.
With `N#Cc1ccc(NCCNCC(=O)N2N=CCC2C#N)nc1` (stereo not drawn), the ED50 (in general, the midpoint of the dose-response relation) in test [4] was found to be 4.1 mg/kg. The IC50 amounted to 960 nM in test [2] and 800 nM in test [1].
As for `N#Cc1ccc(NCCNCC(=O)N2N=CC[C@H]2C#N)nc1`, the results for the IC50 in test [2] and in test [1] were 440 nM and 360 nM, respectively.
`CC(C)(C)NCC(=O)N1N=CCC1C#N` (stereo in doubt; 5a) returned an IC50 in test [1] of 24400 nM.
Regarding `N#CC1CC=NN1C(=O)CNC1CCC(Nc2ccc([N+](=O)[O-])cn2)CC1` (stereo not drawn), the IC50 in test [1] stood at 1200 nM.
